“Also recorded” adds a separate entry of the source. Counter-ions that a name gives are not always drawn.
Tests used:
[1] = test system: MA-10 mouse tumor Leydig cells; test: Cellular toxicity by MTT assay; format: cell-based; settings: 100 μM, 2 h
How it was run: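 MA-10 mouse Leydig tumor cells were grown in DMEM/F-12 Ham with 5% fetal bovine serum and 2.5% heat-inactivated horse serum. They were exposed to test compound for 2 h, at 100 μM or over 0.1–100 μM, and toxicity was read by MTT. Single-concentration data are mean ± S.E.M. (n=3), compared by one-way ANOVA with Newman-Keuls post-test. Dose curves were fitted by nonlinear regression.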

[2] = test system: MA-10 mouse tumor Leydig cells; test: Steroidogenesis assay: progesterone production by RIA; format: cell-based; settings: for time of first maximum steroid production: 50 μM, 0–120 min, biphasic time response; for stimulation of progesterone production: 100 μM; for stimulation of progesterone production / progesterone production: 2 h incubation, RIA; for progesterone production: all tested concentrations (0–100 μM)
How it was run: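 Cells were plated at 2.5 × 10^4 per well, left to adhere 18 h, washed with PBS, then given serum-free medium with 0–100 μM test compound from DMSO stocks (final DMSO <0.02%; controls matched). Incubation was 2 h, or 0–120 min at 50 μM (n=2). Medium progesterone was measured by RIA with anti-progesterone antisera and normalized to well protein (Bradford, BSA standard).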

[3] = test system: C57BL/6 mice; test: SmartCube behavioral assay; format: in vivo, mouse; settings: for SmartCube signature after chronic administration: 50 mg/kg i.p. once a day for 13 days; for SmartCube signature after a single dose: 50 mg/kg i.p., day 1, 15 min after dose
How it was run: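 Mice received test compound at 50 mg/kg i.p. once daily for 13 days, dosed 15 min before a session presenting multiple challenges, with at least 12 mice per group. Behavioral features were analyzed by computer algorithms and data mining. They were compared with a database of signatures from reference antipsychotics, anxiolytics and antidepressants.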

[4] = test system: mouse model of mania; settings: amphetamine and chlordiazepoxide induced; cited from earlier work
[5] = target: human GSK-3β (Homo sapiens, UniProt P49841); test: GSK-3β inhibition, phosphorylation of primed substrate; format: biochemical
Sequence of human GSK-3β (P49841 whole entry): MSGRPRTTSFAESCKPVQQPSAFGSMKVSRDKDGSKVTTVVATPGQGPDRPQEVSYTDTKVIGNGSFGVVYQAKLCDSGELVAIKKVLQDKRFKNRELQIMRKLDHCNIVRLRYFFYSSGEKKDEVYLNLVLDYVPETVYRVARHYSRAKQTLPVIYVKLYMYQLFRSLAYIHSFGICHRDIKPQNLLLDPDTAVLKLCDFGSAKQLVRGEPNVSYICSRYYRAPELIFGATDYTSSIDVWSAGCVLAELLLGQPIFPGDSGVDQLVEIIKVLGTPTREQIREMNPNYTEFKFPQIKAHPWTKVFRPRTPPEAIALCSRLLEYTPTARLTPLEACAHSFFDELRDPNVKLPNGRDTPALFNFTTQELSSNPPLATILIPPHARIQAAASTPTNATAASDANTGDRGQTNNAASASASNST

Compound | cellular toxicity (MTT) [1] | stimulation of progesterone production [2] | progesterone production [2] | also measured
Cn1cc(C2=C(c3coc4ccccc34)C(=O)NC2=O)c2cc(Br)ccc21 [Compound 1, 3-(benzofuran-3-yl)-4-(5-bromo-1-methyl-1H-indol-3-yl)-1H-pyrrole-2,5-dione] | either low or no apparent toxicity | bioactive in stimulating progesterone production |  | time of first maximum steroid production [2]: ≤ 15 min; SmartCube signature after chronic administration [3]: predicting anxiolytic-like activity; SmartCube signature after a single dose [3]: Neither compound demonstrated any classified behavioral activity; effect on hyperactivity [4]: attenuates hyperactivity
COCCn1cc(C2=C(c3coc4ccccc34)C(=O)NC2=O)c2ccccc21 [Compound 9, 3-(Benzofuran-3-yl)-4-(1-(2-methoxyethyl)-1H-indol-3-yl)-1H-pyrrole-2,5-dione] | either low or no apparent toxicity | bioactive in stimulating progesterone production |  | time of first maximum steroid production [2]: ≤ 15 min; SmartCube signature after chronic administration [3]: predicting anxiolytic-like activity; SmartCube signature after a single dose [3]: Neither compound demonstrated any classified behavioral activity
COCCn1cc(C2=C(c3coc4ccccc34)C(=O)NC2=O)c2cc(F)c(F)cc21 [Compound 12, 3-(Benzofuran-3-yl)-4-(5,6-difluoro-1-(2-methoxyethyl)-1H-indol-3-yl)-1H-pyrrole-2,5-dione] | significantly more cytotoxic; also recorded: toxic to the MA-10 cells | bioactive in stimulating progesterone production |  | 
Cn1cc(C2=C(c3coc4ccccc34)C(=O)NC2=O)c2cc(Br)cnc21 [Compound 13, 3-(Benzofuran-3-yl)-4-(5-bromo-1-methyl-1H-pyrrolo[2,3-b]pyridin-3-yl)-1H-pyrrole-2,5-dione] | either low or no apparent toxicity | bioactive in stimulating progesterone production |  | IC50 [5]: 5 nM
COCCn1cc(C2=C(c3coc4ccccc34)C(=O)NC2=O)c2cc(Br)cnc21 [Compound 14, 3-(Benzofuran-3-yl)-4-(5-bromo-1-(2-methoxyethyl)-1H-pyrrolo[2,3-b]pyridin-3-yl)-1Hpyrrole-2,5-dione] | either low or no apparent toxicity | bioactive in stimulating progesterone production |  | 
COCCn1cc(C2=C(c3coc4ccccc34)C(=O)NC2=O)c2cccnc21 [Compound 16, 3-(Benzofuran-3-yl)-4-(1-(2-methoxyethyl)-1H-pyrrolo[2,3-b]pyridin-3-yl)-1H-pyrrole-2,5-dione] | low, but observable signs of cytotoxicity |  | < 30 ng progesterone/mg protein | 
COc1cc2c(C3=C(c4coc5ccccc45)C(=O)NC3=O)cn(C)c2cn1 [Compound 17, 3-(Benzofuran-3-yl)-4-(5-methoxy-1-methyl-1H-pyrrolo[2,3-c]pyridin-3-yl)-1H-pyrrole-2,5-dione] |  |  | < 30 ng progesterone/mg protein | 
Cn1cc(C2=C(c3cnc4ccccn34)C(=O)NC2=O)c2cc3c(cc21)OCO3 [Compound 19, 3-(Imidazo[1,2-a]pyridin-3-yl)-4-(5-methyl-5H-[1,3]dioxolo[4,5-f]indol-7-yl)-1H-pyrrole-2,5-dione trifluoroacetate] |  |  |  | IC50 [5]: 5 nM
Cn1cc(C2=C(c3cnc4ccccn34)C(=O)NC2=O)c2cc(Br)ccc21 [Compound 20, 3-(5-Bromo-1-methyl-1H-indol-3-yl)-4-(imidazo[1,2-a]pyridin-3-yl)-1H-pyrrole-2,5-dione trifluoroacetate] |  |  | < 30 ng progesterone/mg protein | 
COCCc1cccc2c(C3=C(c4coc5ccccc45)C(=O)NC3=O)cn(C)c12 [Compound 21, 3-(Benzofuran-3-yl)-4-(7-(2-methoxyethyl)-1-methyl-1H-indol-3-yl)-1H-pyrrole-2,5-dione] | either low or no apparent toxicity | bioactive in stimulating progesterone production |  | 
COCCc1cccc2c(C3=C(c4coc5ccccc45)C(=O)NC3=O)cn(CCOC)c12 [Compound 23, 3-(Benzofuran-3-yl)-4-(1,7-bis(2-methoxyethyl)-1H-indol-3-yl)-1H-pyrrole-2,5-dione] | low, but observable signs of cytotoxicity |  | < 30 ng progesterone/mg protein | 
O=C1NC(=O)C(c2cn3c4c(cc(F)cc24)CNCC3)=C1c1coc2ccccc12 [Compound 25, 3-(Benzofuran-3-yl)-4-(9-fluoro-1,2,3,4-tetrahydro-[1,4]diazepino[6,7,1-hi]indol-7-yl)-1H-pyrrole-2,5-dione trifluoroacetate] |  |  | < 30 ng progesterone/mg protein | 
O=C1NC(=O)C(c2cn3c4c(cc(Br)cc24)CNCC3)=C1c1coc2ccccc12 [Compound 26, 3-(Benzofuran-3-yl)-4-(9-bromo-1,2,3,4-tetrahydro-[1,4]diazepino[6,7,1-hi]indol-7-yl)-1H-pyrrole-2,5-dione trifluoroacetate] | toxic to the MA-10 cells | bioactive in stimulating progesterone production |  | 
O=C1NC(=O)C(c2cn3c4c(cc(F)cc24)CN(C(=O)N2CCC(N4CCCCC4)CC2)CC3)=C1c1coc2ccccc12 [Compound 30, 3-(2-([1,4’-Bipiperidine]-1’-carbonyl)-9-fluoro-1,2,3,4-tetrahydro-[1,4]diazepino[6,7,1-hi]indol-7-yl)-4-(benzofuran-3-yl)-1H-pyrrole-2,5-dione trifluoroacetate] | significantly more cytotoxic |  |  | 
O=C1NC(=O)C(c2cn3c4c(cc(F)cc24)CN(C(=O)N2CCOCC2)CC3)=C1c1coc2ccccc12 [Compound 31, 3-(Benzofuran-3-yl)-4-(9-fluoro-2-(morpholine-4-carbonyl)-1,2,3,4-tetrahydro-[1,4]diazepino[6,7,1-hi]indol-7-yl)-1H-pyrrole-2,5-dione] | significantly more cytotoxic |  |  | 

— article PMC3777810 (Journal of medicinal chemistry, 2013)
